Laboratory results: ChEMBL document CHEMBL4261490, “Exploring the links between peptoid antibacterial activity and toxicity” (Medchemcomm, 2017)
In brackets after ≈: the same amount, converted by molar mass. Square brackets hold non-standard residues; d marks the D form. Peptide text beside a SMILES is read from it. Gly(Nα-4-Cl-benzyl) = O=C(O)CNCc1ccc(Cl)cc1; Gly(N-(CH2)6NH2) = NCCCCCCNCC(=O)O; Gly(N-2-aminoethyl) = NCCNCC(=O)O; Nspe = C[C@H](NCC(=O)O)c1ccccc1; NhArg = N=C(N)NCCCCNCC(=O)O; NPentylGly = CCCCCNCC(=O)O; Nphe = O=C(O)CNCc1ccccc1; Nlys = NCCCCNCC(=O)O

Key:
[1] = Selectivity index, ratio of ED50 for human HaCaT cells to MIC for Escherichia coli K-12 W3110 ATCC 27325; type: toxicity; conditions: read-out: Selectivity Index
[2] = Selectivity index, ratio of ED50 for human HaCaT cells to MIC for Staphylococcus aureus 3R7089 strain Oxford/ATCC 9144; type: toxicity; conditions: read-out: Selectivity Index
[3] = Selectivity index, ratio of ED50 for human HaCaT cells to MIC for Staphylococcus epidermidis clinical isolate; type: toxicity; conditions: read-out: Selectivity Index
[4] = Selectivity index, ratio of ED50 for human HaCaT cells to MIC for Pseudomonas aeruginosa PAO1 ATCC 15692; type: toxicity; conditions: read-out: Selectivity Index
Escherichia coli = assay: Antibacterial activity against Escherichia coli K-12 W3110 ATCC 27325 incubated for 16 hrs under shaking condition; type: functional; conditions: K-12 substr. W3110 ATCC 27325, 16 h
Method in brief: (§1)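 Broth microdilution (Andrews method) in Iso-sensitest broth. Overnight cultures are adjusted to A650 0.07 (0.5 McFarland) and diluted ten-fold. Compounds come from 5 mM DMSO stocks, 2-fold serially diluted, final 2–100 μM in a 1:1 inoculum:compound mix. Incubation is 37 °C for 16 h with shaking. MIC is the lowest concentration giving complete growth inhibition, read by absorbance; triplicate.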

[5] = Selectivity index, ratio of ED50 for human HepG2 cells to MIC for Staphylococcus epidermidis clinical isolate; type: toxicity; conditions: read-out: Selectivity Index
[6] = Cytotoxicity against human HepG2 cells assessed as reduction in cell viability pretreated for 1 hr followed by DMEM addition measured after 24 hrs by alamar blue assay; type: cell-based; conditions: read-out: ED50
Method in brief: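 HepG2 cells are kept in DMEM high glucose with 10% heat-inactivated FBS and 1% P/S at 37 °C, 5% CO2, and seeded at 2x10^4 cells/well one day ahead. They are exposed to compounds (100 to 3 µM, from 5 mM DMSO stocks) in 50 µL for 1 h. Medium is then added and cells incubated 24 h. alamarBlue is read after 2 h (Ex 560/Em 600). Triplicate on ≥2 occasions; ED50 from dose-response; DMSO negative control.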

[7] = Selectivity index, ratio of ED50 for human HepG2 cells to MIC for Pseudomonas aeruginosa PAO1 ATCC 15692; type: toxicity; conditions: read-out: Selectivity Index
[8] = Selectivity index, ratio of ED50 for human HepG2 cells to MIC for Escherichia coli K-12 W3110 ATCC 27325; type: toxicity; conditions: read-out: Selectivity Index
Pseudomonas aeruginosa = assay: Antibacterial activity against Pseudomonas aeruginosa PAO1 ATCC 15692 incubated for 16 hrs under shaking condition; type: functional; conditions: PAO1 ATCC 15692, 16 h; method in brief: as §1
[9] = Selectivity index, ratio of ED50 for human HepG2 cells to MIC for Staphylococcus aureus 3R7089 strain Oxford/ATCC 9144; type: toxicity; conditions: read-out: Selectivity Index
Staphylococcus aureus = assay: Antibacterial activity against Staphylococcus aureus 3R7089 strain Oxford/ATCC 9144 incubated for 16 hrs under shaking condition; type: functional; conditions: 3R7089 strain Oxford/ATCC 9144, 16 h; method in brief: as §1
[10] = test system: Staphylococcus epidermidis; assay: Antibacterial activity against Staphylococcus epidermidis clinical isolate incubated for 16 hrs under shaking condition; type: functional; method in brief: as §1
[11] = Cytotoxicity against human HaCaT cells assessed as reduction in cell viability pretreated for 1 hr followed by DMEM addition measured after 24 hrs by alamar blue assay; type: cell-based; conditions: read-out: ED50
Method in brief: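 HaCaT keratinocytes are grown in DMEM high glucose with 10% FBS and 1% P/S and seeded at 2x10^4 cells/well 24 h before treatment. Compound dilution series run 2–100 µM (5 mM DMSO stocks) in 50 µL for 1 h, then medium is added for 24 h at 37 °C, 5% CO2. alamarBlue is read after 1 h (Ex 540/Em 620). Triplicate, ≥2 occasions; ED50 from dose-response; amphotericin B positive control.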

MIC (Pseudomonas aeruginosa) | MIC [10] | SMILES | selectivity ratio [1] | selectivity ratio [2] | selectivity ratio [3] | selectivity ratio [4] | MIC (Escherichia coli) | selectivity ratio [5] | CC50 at 24 h [6] | selectivity ratio [7] | selectivity ratio [8] | selectivity ratio [9] | MIC (Staphylococcus aureus) | CC50 at 24 h [11]
> 100 µM | 2 µM (≈ 3.64 µg/mL) | CCCCCN(CC(=O)N(CC(=O)N(CC(=O)N(CCCCN)CC(=O)N(CC(=O)N(CC(N)=O)[C@@H](C)c1ccccc1)[C@@H](C)c1ccccc1)C(C)c1ccccc1)[C@@H](C)c1ccccc1)C(=O)CN(C(=O)CN(C(=O)CN(CCCCN)C(=O)CN(C(=O)CN(C(=O)CNCCCCN)[C@@H](C)c1ccccc1)C(C)c1ccccc1)[C@@H](C)c1ccccc1)C(C)c1ccccc1 (single isomer, unassigned) | – | 3 | 10 | – | > 100 µM | 11 | 22 µM | – | – | 4 | 6 µM (≈ 10.9 µg/mL) | 20 µM
> 100 µM | 1 µM (≈ 1.82 µg/mL) | CCCCCNCC(=O)N(CC(=O)N(CC(=O)N(CCCCC)CC(=O)N(CC(=O)N(CC(=O)N(CCCCN)CC(=O)N(CC(=O)N(CC(=O)N(CCCCN)CC(=O)N(CC(=O)N(CC(N)=O)[C@@H](C)c1ccccc1)[C@@H](C)c1ccccc1)C(C)c1ccccc1)[C@@H](C)c1ccccc1)C(C)c1ccccc1)[C@@H](C)c1ccccc1)C(C)c1ccccc1)[C@@H](C)c1ccccc1 (single isomer, unassigned) | – | 10 | 20 | – | > 100 µM | 18 | 18 µM | – | – | 9 | 2 µM (≈ 3.63 µg/mL) | 20 µM
> 100 µM | – | CCCCCNCC(=O)N(CC(=O)N(CC(=O)N(CCCCNC(=N)N)CC(=O)N(CC(=O)N(CC(=O)N(CCCCC)CC(=O)N(CC(=O)N(CC(=O)N(CCCCNC(=N)N)CC(=O)N(CC(=O)N(CC(N)=O)[C@@H](C)c1ccccc1)[C@@H](C)c1ccccc1)[C@@H](C)c1ccccc1)[C@@H](C)c1ccccc1)[C@@H](C)c1ccccc1)[C@@H](C)c1ccccc1)[C@@H](C)c1ccccc1)[C@@H](C)c1ccccc1 (H-[NPentylGly][Nspe][Nspe][NhArg][Nspe][Nspe][NPentylGly][Nspe][Nspe][NhArg][Nspe][Nspe]-NH2) | – | 10 | 5 | – | > 100 µM | 4 | – | – | – | 8 | – | –

Continued, compound first:

SMILES | MIC (Pseudomonas aeruginosa) | MIC [10] | selectivity ratio [1] | selectivity ratio [2] | selectivity ratio [3] | selectivity ratio [4] | MIC (Escherichia coli) | selectivity ratio [5] | CC50 at 24 h [6] | selectivity ratio [7] | selectivity ratio [8] | selectivity ratio [9] | MIC (Staphylococcus aureus) | CC50 at 24 h [11]
COc1ccc(CN(CC(N)=O)C(=O)CN(Cc2ccc(OC)cc2)C(=O)CN(CCCCN)C(=O)CN(Cc2ccc(OC)cc2)C(=O)CN(Cc2ccc(OC)cc2)C(=O)CN(CCCCN)C(=O)CN(Cc2ccc(OC)cc2)C(=O)CN(Cc2ccc(OC)cc2)C(=O)CN(CCCCN)C(=O)CN(Cc2ccc(OC)cc2)C(=O)CN(Cc2ccc(OC)cc2)C(=O)CNCCCCN)cc1 | > 100 µM | – | 0 | 14 | 21 | 0 | > 100 µM | 50 | > 100 µM | 1 | 1 | 33 | – | –
NCCCCNCC(=O)N(CC(=O)N(CC(=O)N(CCCCN)CC(=O)N(CC(=O)N(CC(=O)N(CCCCN)CC(=O)N(CC(=O)N(CC(=O)N(CCCCN)CC(=O)N(CC(=O)N(CC(N)=O)Cc1ccc(Cl)cc1)Cc1ccc(Cl)cc1)Cc1ccc(Cl)cc1)Cc1ccc(Cl)cc1)Cc1ccc(Cl)cc1)Cc1ccc(Cl)cc1)Cc1ccc(Cl)cc1)Cc1ccc(Cl)cc1 (H-[Nlys][Gly(Nα-4-Cl-benzyl)][Gly(Nα-4-Cl-benzyl)][Nlys][Gly(Nα-4-Cl-benzyl)][Gly(Nα-4-Cl-benzyl)][Nlys][Gly(Nα-4-Cl-benzyl)][Gly(Nα-4-Cl-benzyl)][Nlys][Gly(Nα-4-Cl-benzyl)][Gly(Nα-4-Cl-benzyl)]-NH2) | > 100 µM | – | – | 1 | 3 | – | > 100 µM | 4 | – | – | – | 1 | – | –
CC(c1ccccc1)N(CC(=O)N(CCCCN)CC(=O)N(CC(=O)N(CC(=O)N(CCCCN)CC(=O)N(CC(=O)N(CC(N)=O)[C@@H](C)c1ccccc1)[C@@H](C)c1ccccc1)Cc1ccc(F)cc1)Cc1ccc(F)cc1)C(=O)CN(C(=O)CN(CCCCN)C(=O)CN(Cc1ccc(F)cc1)C(=O)CN(Cc1ccc(F)cc1)C(=O)CNCCCCN)[C@@H](C)c1ccccc1 (single isomer, unassigned) | 50 µM (≈ 91.8 µg/mL) | 1 µM (≈ 1.84 µg/mL) | 13 | 50 | 100 | 2 | 6 µM (≈ 11 µg/mL) | 55 | 55 µM | – | 9 | 28 | 2 µM (≈ 3.67 µg/mL) | > 100 µM
NCCNCC(=O)N(CC(=O)N(CC(=O)N(CCN)CC(=O)N(CC(=O)N(CC(=O)N(CCN)CC(=O)N(CC(=O)N(CC(N)=O)Cc1ccccc1)Cc1ccccc1)Cc1ccccc1)Cc1ccccc1)Cc1ccccc1)Cc1ccccc1 (H-[Gly(N-2-aminoethyl)][Nphe][Nphe][Gly(N-2-aminoethyl)][Nphe][Nphe][Gly(N-2-aminoethyl)][Nphe][Nphe]-NH2) | > 100 µM | > 100 µM | 1 | 8 | 1 | 1 | > 100 µM | 1 | > 100 µM | 1 | 1 | 8 | – | > 100 µM
C[C@@H](c1ccccc1)N(CC(N)=O)C(=O)CN(C(=O)CN(CCN)C(=O)CN(C(=O)CN(C(=O)CN(CCN)C(=O)CN(C(=O)CN(C(=O)CN(CCN)C(=O)CN(C(=O)CN(C(=O)CNCCN)[C@@H](C)c1ccccc1)[C@@H](C)c1ccccc1)[C@@H](C)c1ccccc1)[C@@H](C)c1ccccc1)[C@@H](C)c1ccccc1)[C@@H](C)c1ccccc1)[C@@H](C)c1ccccc1 (H-[Gly(N-2-aminoethyl)][Nspe][Nspe][Gly(N-2-aminoethyl)][Nspe][Nspe][Gly(N-2-aminoethyl)][Nspe][Nspe][Gly(N-2-aminoethyl)][Nspe][Nspe]-NH2) | – | – | – | 13 | 13 | 1 | > 100 µM | 21 | – | 1 | – | 21 | – | –
CCCCCNCC(=O)N(CC(=O)N(CC(=O)N(CCCCN)CC(=O)N(CC(=O)N(CC(=O)N(CCCCN)CC(=O)N(CC(=O)N(CC(=O)N(CCCCN)CC(=O)N(CC(=O)N(CC(N)=O)[C@@H](C)c1ccccc1)[C@@H](C)c1ccccc1)C(C)c1ccccc1)[C@@H](C)c1ccccc1)[C@@H](C)c1ccccc1)[C@@H](C)c1ccccc1)C(C)c1ccccc1)[C@@H](C)c1ccccc1 (single isomer, unassigned) | – | – | – | 6 | 6 | – | 50 µM (≈ 90.9 µg/mL) | 8 | 15 µM | – | – | 8 | 2 µM (≈ 3.64 µg/mL) | 12 µM
C[C@@H](c1ccccc1)N(CC(N)=O)C(=O)CN(C(=O)CN(CCCCN)C(=O)CN(C(=O)CN(C(=O)CNCCCCN)[C@@H](C)c1ccccc1)[C@@H](C)c1ccccc1)[C@@H](C)c1ccccc1 (H-[Nlys][Nspe][Nspe][Nlys][Nspe][Nspe]-NH2) | > 100 µM | – | 1 | 1 | 4 | 1 | > 100 µM | 4 | > 100 µM | 1 | 1 | 1 | > 100 µM | > 100 µM
C[C@@H](c1ccccc1)N(CC(N)=O)C(=O)CN(C(=O)CN(CCCCCCN)C(=O)CN(C(=O)CN(C(=O)CN(CCCCCCN)C(=O)CN(C(=O)CN(C(=O)CNCCCCCCN)[C@@H](C)c1ccccc1)[C@@H](C)c1ccccc1)[C@@H](C)c1ccccc1)[C@@H](C)c1ccccc1)[C@@H](C)c1ccccc1 (H-[Gly(N-(CH2)6NH2)][Nspe][Nspe][Gly(N-(CH2)6NH2)][Nspe][Nspe][Gly(N-(CH2)6NH2)][Nspe][Nspe]-NH2) | > 100 µM | 2 µM (≈ 2.91 µg/mL) | 4 | 33 | 50 | 1 | – | 50 | > 100 µM | 1 | 4 | 33 | 3 µM (≈ 4.36 µg/mL) | > 100 µM
